Results: ChEMBL document CHEMBL5096187, “Efficient Synthesis and Bioevaluation of Novel Dual Tubulin/Histone Deacetylase 3 Inhibitors as Potential Anticancer Agents” (J Med Chem, 2021)
pIC50: −log10 of the molar value.

How the values were obtained:
[1] = system: B16-F10; assay: Upregulation of AC-H3 in mouse B16-F10 cells incubated for 12 hrs by Western blot analysis; format: functional, cell-based; settings: dose 20-200 nM, DDE = dose-dependent effect
Outline: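 B16-F10 cells (5 × 10⁵/well) treated 12 h with DMSO or compound, lysed in RIPA buffer. 30 μg protein separated by SDS-PAGE and blotted onto PVDF. Blocked 5% BSA 2 h, primary antibody overnight at 4 °C, secondary 1.5 h. Ac-H3 probed, with histone H3 and GAPDH as loading controls; band density quantified; three independent experiments.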

[2] = target: Tubulin (Sus scrofa) (UniProt P02554+P02550); assay: Inhibition of pig brain tubulin polymerization at 10 uM measured after 20 mins by spectrometric method relative to control
Outline: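 Pig brain tubulin was purified by three assembly/disassembly cycles and then phosphocellulose chromatography. Compound at 10 μM in PEM buffer with 1 mM GTP and 5% glycerol at 37 °C. Polymerization followed at 340 nm; inhibition taken at 20 min versus vehicle control.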

[3] = Toxicity in C57BL/6 mouse allografted with mouse B16-F10 cells assessed as morphological abnormalities in kidney at 10 mg/kg, ip administered for 14 days by H and E staining based analysis; format: organism-based; settings: in vivo, 336 h, time 14 day
Outline: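 C57BL/6 mice with subcutaneous B16-F10 allografts, n = 8 per group, given i.p. injections once daily for 14 days. Single agents at 10 mg/kg; combination at 5 + 5 mg/kg. Vehicle: ethanol/polyoxyethylene castor oil/saline 1.25:1.25:7.5. Liver and kidney fixed in 4% paraformaldehyde, paraffin-embedded, H&E stained and examined by microscopy.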

[4] = system: A549; assay: Antiproliferative activity against human A549 cells assessed as inhibition of cell viability measured for 48 hrs by microplate reader based CCK-8 assay; format: functional; settings: A549, 48 h
[5] = system: B16-F10; assay: Induction of apoptosis in mouse B16-F10 cells assessed as early apoptotic cells at 25 nM incubated for 48 hrs by Annexin V-FITC/PI analysis (reference value: 1.68 %); format: functional
[6] = target: T1, Protein deacetylase HDAC6 (Homo sapiens, UniProt Q9UBN7); assay: Inhibition of full length N-terminal GST-tagged human recombinant HDAC6 (1 to 1215 residues) expressed in Baculovirus infected Sf9 cells using Ac-Leu-Gly-Lys (Ac)-AMC as substrate pretreated for 5 mins followed by substrate addition and measured after 30 mins
T1 sequence (Q9UBN7 whole entry): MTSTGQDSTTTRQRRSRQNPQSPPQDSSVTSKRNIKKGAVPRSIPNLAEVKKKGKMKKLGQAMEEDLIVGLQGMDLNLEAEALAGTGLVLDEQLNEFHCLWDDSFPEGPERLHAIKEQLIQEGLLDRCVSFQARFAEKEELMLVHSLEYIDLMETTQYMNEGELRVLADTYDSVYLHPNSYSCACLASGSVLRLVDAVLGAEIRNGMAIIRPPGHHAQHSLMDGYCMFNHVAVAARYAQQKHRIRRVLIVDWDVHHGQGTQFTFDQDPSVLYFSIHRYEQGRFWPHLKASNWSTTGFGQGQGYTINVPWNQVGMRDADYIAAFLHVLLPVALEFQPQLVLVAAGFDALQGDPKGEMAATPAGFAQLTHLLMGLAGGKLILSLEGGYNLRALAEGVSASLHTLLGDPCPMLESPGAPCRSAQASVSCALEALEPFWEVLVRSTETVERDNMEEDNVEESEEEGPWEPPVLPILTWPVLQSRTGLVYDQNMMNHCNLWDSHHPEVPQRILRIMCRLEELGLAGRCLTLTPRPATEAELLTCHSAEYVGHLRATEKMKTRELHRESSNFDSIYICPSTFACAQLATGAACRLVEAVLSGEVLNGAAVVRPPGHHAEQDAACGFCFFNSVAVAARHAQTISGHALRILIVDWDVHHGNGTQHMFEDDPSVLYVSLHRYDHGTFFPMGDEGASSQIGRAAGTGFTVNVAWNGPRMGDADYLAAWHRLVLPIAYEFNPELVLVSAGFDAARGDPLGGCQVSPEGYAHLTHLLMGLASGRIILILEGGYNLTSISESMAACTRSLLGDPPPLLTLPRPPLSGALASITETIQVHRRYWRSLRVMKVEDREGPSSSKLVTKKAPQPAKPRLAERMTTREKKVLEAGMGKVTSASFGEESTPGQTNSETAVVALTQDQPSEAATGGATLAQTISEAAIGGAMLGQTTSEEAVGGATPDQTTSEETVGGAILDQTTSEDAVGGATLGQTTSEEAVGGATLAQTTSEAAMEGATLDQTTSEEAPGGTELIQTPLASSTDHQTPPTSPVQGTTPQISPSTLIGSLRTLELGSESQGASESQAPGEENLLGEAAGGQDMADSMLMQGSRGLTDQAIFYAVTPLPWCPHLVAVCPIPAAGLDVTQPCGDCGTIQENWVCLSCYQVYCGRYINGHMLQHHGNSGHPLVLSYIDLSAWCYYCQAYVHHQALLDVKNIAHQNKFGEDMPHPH
Outline: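 HDAC6 at 15 ng/well in Tris buffer pH 8.0 with MgCl2, BSA, NaCl and KCl. Ten 3-fold dilutions preincubated 5 min at room temperature, then 10 μM Ac-Leu-Gly-Lys(Ac)-AMC for 30 min at 37 °C. IC50 by normalized dose–response nonlinear fit; performed at least three times.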

[7] = system: B16-F10; assay: Induction of apoptosis in mouse B16-F10 cells assessed as early apoptotic cells at 50 nM incubated for 48 hrs by Annexin V-FITC/PI analysis (reference value: 1.68 %); format: functional
[8] = In vivo inhibition of HDAC in tumor of mouse B16-F10 cells xenografted in C57BL/6 mouse assessed as increase in acetylated histone-H3 expression by […] immunohistochemistry method; format: functional; set-up: scale not given: the % may be the effect or the level left
Outline: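 Tumors from the 14-day i.p. B16-F10 study were formalin-fixed and paraffin-embedded. Sections were deparaffinized, treated with 3% H2O2, and antigen-retrieved at pH 9 and 80 °C overnight. Blocked with milk, incubated with anti-Ac-H3 at 4 °C overnight, then IgG secondary and hematoxylin counterstain. Ac-H3-positive ratio quantified from images.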

[9] = system: B16-F10; assay: Induction of apoptosis in mouse B16-F10 cells assessed as necrotic cells at 50 nM incubated for 48 hrs by Annexin V-FITC/PI analysis (reference value: 0.012 %); format: functional
[10] = Hepatotoxicity in C57BL/6 mouse assessed as effect on AST level in serum; format: toxicity

Sequence of Tubulin (Sus scrofa) (P02550 whole entry, looked up): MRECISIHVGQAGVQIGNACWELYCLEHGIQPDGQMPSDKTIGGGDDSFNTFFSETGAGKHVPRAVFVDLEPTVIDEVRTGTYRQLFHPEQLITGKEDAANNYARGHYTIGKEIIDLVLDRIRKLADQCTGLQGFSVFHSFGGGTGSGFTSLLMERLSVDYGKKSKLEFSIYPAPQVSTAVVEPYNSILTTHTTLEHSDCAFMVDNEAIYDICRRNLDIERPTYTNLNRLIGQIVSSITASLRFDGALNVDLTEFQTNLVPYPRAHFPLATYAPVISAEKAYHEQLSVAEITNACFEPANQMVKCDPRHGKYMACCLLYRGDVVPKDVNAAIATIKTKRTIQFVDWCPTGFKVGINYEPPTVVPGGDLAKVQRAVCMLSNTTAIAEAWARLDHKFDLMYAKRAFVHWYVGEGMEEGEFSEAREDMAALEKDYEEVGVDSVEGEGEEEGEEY
Sequence of Tubulin (Sus scrofa) (P02554 whole entry, looked up): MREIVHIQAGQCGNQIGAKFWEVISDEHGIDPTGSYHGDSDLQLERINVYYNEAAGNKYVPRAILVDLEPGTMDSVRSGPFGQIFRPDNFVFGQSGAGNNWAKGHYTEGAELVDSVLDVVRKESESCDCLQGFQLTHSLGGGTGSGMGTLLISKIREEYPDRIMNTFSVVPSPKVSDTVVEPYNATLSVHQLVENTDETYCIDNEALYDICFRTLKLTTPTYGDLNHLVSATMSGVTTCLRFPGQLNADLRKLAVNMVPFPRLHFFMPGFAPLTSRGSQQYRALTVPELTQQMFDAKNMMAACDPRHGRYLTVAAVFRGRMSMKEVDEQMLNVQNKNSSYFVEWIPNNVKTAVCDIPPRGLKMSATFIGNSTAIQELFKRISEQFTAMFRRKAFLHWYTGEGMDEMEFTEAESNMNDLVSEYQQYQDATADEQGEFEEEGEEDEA

inhibition [2]: 70% | pIC50 [4]: 6.85 | pIC50 [6]: 4.51
Compound: COc1cc(C(=O)c2csc(-c3ccc(NC(=O)CCCC(=O)Nc4ccccc4N)cc3)n2)cc(OC)c1OC
Activity [1]: Dde | Activity [3]: Non-Toxic | Activity [5]: 10.9% | Activity [7]: 7.09% | Activity [8]: 36.7% | Activity [9]: 1.9% | Activity [10]: Non-Toxic
